Experimental data: ChEMBL document CHEMBL1157544, “New benzophenone-derived bisphosphonium salts as leishmanicidal leads targeting mitochondria through inhibition of respiratory complex II” (2010)
Active and inactive are the calls of the source. No cut-off for these calls is given here.

Columns and labels:
[1] = test system: Leishmania pifanoi; test: Antileishmanial activity against Leishmania pifanoi MHOM/VE/60/Ltrod after 96 hrs by MTT assay; type: functional
In short: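 Axenic amastigotes harvested at late exponential phase, washed twice in HBSS plus 10 mM D-glucose (pH 7.2) and set at 2 × 10^7 cells/mL. Drug exposure 4 h at 32 °C, then washed. Regrowth 96 h at 32 °C in growth medium without phenol red, followed by MTT (1 mg/mL) reduction for 2 h at 32 °C. LC50 taken from sigmoidal curves; triplicates ± SD.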

[2] = test system: Leishmania donovani; test: Antileishmanial activity against Leishmania donovani MHOM/SC/00/1S-2D promastigotes after 48 hrs by MTT assay; type: functional
In short: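 Late-exponential promastigotes washed twice in HBSS plus 10 mM D-glucose (pH 7.2) and resuspended at 2 × 10^7 cells/mL. Drug exposure 4 h at 25 °C, then cells washed to remove unbound drug. Regrowth 48 h at 25 °C in growth medium without phenol red, followed by MTT (1 mg/mL) reduction for 2 h at 25 °C. LC50 taken from sigmoidal inhibition curves; mean of triplicates ± SD.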

[3] = test system: Leishmania donovani; test: Antileishmanial activity against Leishmania donovani MHOM/SC/00/1S-2D promastigotes assessed as rhodamine 123 accumulation at LC50 by mitochondrial membrane potential assay; type: functional
In short: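 Promastigotes held overnight in growth medium with each compound at its LC50, then loaded with 0.3 μg/mL rhodamine 123. Dye uptake measured by flow cytometry (ex 488/em 525 nm) and expressed as percent of untreated cells. 1 mM KCN used as the fully depolarized control.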

[4] = test system: Leishmania donovani; test: Induction of apoptosis in Leishmania donovani MHOM/SC/00/1S-2D promastigotes assessed as apoptotic cells at 1 uM propidium iodide fluorescence cytofluorometry; type: functional
In short: (§1)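 Promastigotes incubated overnight with the compound, then stained with 50 μg/mL propidium iodide. The sub-G1 peak was measured by flow cytometry. 15 μM miltefosine under identical conditions served as the positive control.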

[5] = test system: Leishmania donovani; test: Induction of morphological changes in Leishmania donovani MHOM/SC/00/1S-2D promastigotes assessed as mitochondrial kinetoplast at 5 uM after 4 hrs; type: functional, organism-based
In short: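 Promastigotes treated 4 h under the standard conditions, washed in PBS and fixed in 5% glutaraldehyde. Post-fixed in 2.5% OsO4 for 1 h, dehydrated through graded ethanol and propylene oxide, embedded in Epon 812 and imaged by transmission electron microscopy.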

[6] = test system: Leishmania donovani; test: Induction of apoptosis in Leishmania donovani MHOM/SC/00/1S-2D promastigotes assessed as apoptotic cells at 2.5 uM propidium iodide fluorescence cytofluorometry; type: functional; in short: as §1
[7] = test system: Leishmania donovani; test: Decrease in intracellular ATP level in Leishmania donovani MHOM/SC/00/1S-2D promastigotes assessed as luminescence at 0.6 to 8 uM; type: functional, organism-based
In short: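 3-Luc promastigotes expressing cytoplasmic firefly luciferase, 2 × 10^7/mL in HBSS-Glc, loaded with 25 μM DMNPE-luciferin (final). Compound added at the luminescence plateau, counted as time zero and 100%. Luminescence recorded 80 min, averaged every 4 s, and normalized to untreated parasites.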

[8] = test system: Leishmania donovani; test: Antileishmanial activity against digitonized Leishmania donovani MHOM/SC/00/1S-2D promastigotes assessed as restoration of oxygen consumption at 16 uM in presence of TMPD-ascorbate; type: functional
In short: (§2)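 Clark electrode at 25 °C. Promastigotes at 10^8 cells/mL in respiration buffer with 5 mM succinate and 1 mg/mL fatty-acid-free BSA. Cells permeabilized with 60 μM digitonin, then 100 μM ADP added for state 3. After a steady rate, compound added, then 10 μM FCCP, 0.1 mM TMPD + 1.7 mM ascorbate, 6.7 mM α-glycerophosphate, 2 mM malonate or 1 μM antimycin A. Rates taken from trace slopes.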

[9] = test system: Leishmania donovani; test: Antileishmanial activity against Leishmania donovani MHOM/SC/00/1S-2D promastigotes assessed as inhibition of proliferation at 5 um after 4 hrs; type: functional
In short: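 Promastigotes washed into HBSS-Glc pH 7.2 at 2 × 10^7 cells/mL and exposed to drug for 4 h at 25 °C. Cells then washed and left to grow 48 h at 25 °C in growth medium without phenol red. Growth read by MTT reduction (1 mg/mL, 2 h). Triplicate samples.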

[10] = test system: Leishmania donovani; test: Antileishmanial activity against digitonized Leishmania donovani MHOM/SC/00/1S-2D promastigotes assessed as restoration of oxygen consumption at 16 uM in presence of alpha-glycerophosphate; type: functional, organism-based; in short: as §2
[11] = test system: Leishmania donovani; test: Antileishmanial activity against digitonized Leishmania donovani MHOM/SC/00/1S-2D promastigotes assessed as inhibition of oxygen consumption at 16 uM; type: functional, organism-based; in short: as §2
[12] = test system: Leishmania donovani; test: Antileishmanial activity against digitonized Leishmania donovani MHOM/SC/00/1S-2D promastigotes assessed as inhibition of oxygen consumption at 16 uM in presence of FCCP mitochondrial uncoupler; type: functional, organism-based; in short: as §2
[13] = test system: Leishmania donovani; test: Induction of apoptosis in Leishmania donovani MHOM/SC/00/1S-2D promastigotes assessed as apoptotic cells at 15 uM propidium iodide fluorescence cytofluorometry; type: functional; in short: as §1
[14] = test system: Leishmania donovani; test: Antileishmanial activity against Leishmania donovani MHOM/SC/00/1S-2D promastigotes assessed as plasma membrane integrity at 25 uM; type: functional, organism-based
In short: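 SYTOX green uptake. Promastigotes (2 × 10^7/mL) in HBSS-Glc were preincubated with 1 μM dye before compound was added. Fluorescence read at ex 485/em 520 nm. Full permeation was defined by 0.1% Triton X-100.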

Structure (SMILES) | LC50 [1] | LC50 [2] | Activity [3] | other results
CCCC[P+](CCCC)(CCCC)Cc1ccc(C(=O)c2ccc(C[P+](CCCC)(CCCC)CCCC)cc2)cc1 | > 50 µM | > 50 µM |  | 
C[P+](C)(Cc1ccc(C(=O)c2ccc(C[P+](C)(C)c3ccccc3)cc2)cc1)c1ccccc1 | > 50 µM | > 50 µM |  | 
CCCCCCCCCCCCCCCCOP(=O)([O-])OCC[N+](C)(C)C [MILTEFOSINE] | 26.3 µM | 12.5 µM | 75% | 
Cc1ccccc1[P+](Cc1ccc(C(=O)c2ccc(C[P+](c3ccccc3)(c3ccccc3)c3ccccc3C)cc2)cc1)(c1ccccc1)c1ccccc1.[Br-].[Br-] | 1.51 µM | 1.9 µM | 55.75% | 
CCC[P+](CCC)(CCC)Cc1ccc(C(=O)c2ccc(C[P+](CCC)(CCC)CCC)cc2)cc1 | > 50 µM | > 50 µM |  | 
O=C(c1ccc(C[P+](c2ccccc2)(c2ccccc2)c2ccccn2)cc1)c1ccc(C[P+](c2ccccc2)(c2ccccc2)c2ccccn2)cc1.[Br-].[Br-] | 2.58 µM | 3.03 µM | 100% | 
CC[P+](CC)(CC)Cc1ccc(C(=O)c2ccc(C[P+](CC)(CC)CC)cc2)cc1 | > 50 µM | > 50 µM |  | 
CC(C)[P+](Cc1ccc(C(=O)c2ccc(C[P+](C(C)C)(C(C)C)C(C)C)cc2)cc1)(C(C)C)C(C)C | > 50 µM | > 50 µM |  | 
CCCCC[P+](CCCCC)(CCCCC)Cc1ccc(C(=O)c2ccc(C[P+](CCCCC)(CCCCC)CCCCC)cc2)cc1.[Br-].[Br-] | 0.97 µM | 1.09 µM | 48% | Activity [4]: 22.1%; Activity [5]: Active; Activity [6]: 34.5%; Activity [7]: Active; Activity [8]: 50%; inhibition (INH) [9]: 80%; Activity [10]: Active; Activity [11]: Active; Activity [12]: Active; Activity [13]: 24.9%; Activity [14]: inactive
C[P+](C)(C)Cc1ccc(C(=O)c2ccc(C[P+](C)(C)C)cc2)cc1 | > 50 µM | > 50 µM |  | 
CC[P+](CC)(Cc1ccc(C(=O)c2ccc(C[P+](CC)(CC)c3ccccc3)cc2)cc1)c1ccccc1 | > 50 µM | > 50 µM |  | 
C[P+](Cc1ccc(C(=O)c2ccc(C[P+](C)(c3ccccc3)c3ccccc3)cc2)cc1)(c1ccccc1)c1ccccc1.[Br-].[Br-] | 1.64 µM | 19.3 µM | 100% | 
O=C(c1ccc(C[P+](c2ccco2)(c2ccco2)c2ccco2)cc1)c1ccc(C[P+](c2ccco2)(c2ccco2)c2ccco2)cc1 | > 50 µM | 18.1 µM |  | 
Cc1ccc([P+](Cc2ccc(C(=O)c3ccc(C[P+](c4ccccc4)(c4ccccc4)c4ccc(C)cc4)cc3)cc2)(c2ccccc2)c2ccccc2)cc1.[Br-].[Br-] | 1.38 µM | 1.2 µM | 53.25% | 
CCCCCCCC[P+](CCCCCCCC)(CCCCCCCC)Cc1ccc(C(=O)c2ccc(C[P+](CCCCCCCC)(CCCCCCCC)CCCCCCCC)cc2)cc1.[Br-].[Br-] | 1.37 µM | 5.66 µM | 10.8% | 
CC[P+](Cc1ccc(C(=O)c2ccc(C[P+](CC)(c3ccccc3)c3ccccc3)cc2)cc1)(c1ccccc1)c1ccccc1.[Br-].[Br-] | 14 µM | 6.9 µM | 100% | 
O=C(c1ccc(C[P+](c2ccccc2)(c2ccccc2)c2ccccc2)cc1)c1ccc(C[P+](c2ccccc2)(c2ccccc2)c2ccccc2)cc1.[Br-].[Br-] | 1.53 µM | 2.73 µM | 67.25% | 
CC(C)C[P+](Cc1ccc(C(=O)c2ccc(C[P+](CC(C)C)(CC(C)C)CC(C)C)cc2)cc1)(CC(C)C)CC(C)C | > 50 µM | > 50 µM |  | 
O=C(c1ccc(C[P+](C2CCCCC2)(C2CCCCC2)C2CCCCC2)cc1)c1ccc(C[P+](C2CCCCC2)(C2CCCCC2)C2CCCCC2)cc1.[Br-].[Br-] | 1.67 µM | 3.3 µM | 42% | 
O=C(c1ccc(C[P+](c2ccccc2)(C2CCCCC2)C2CCCCC2)cc1)c1ccc(C[P+](c2ccccc2)(C2CCCCC2)C2CCCCC2)cc1.[Br-].[Br-] | 1.45 µM | 2.1 µM | 83.12% | 
